# Assay outcomes from PubChem.
# AF4-AF9 inh = inhibitors of human MLL-AF4/AF9 interaction | P42568 | inhibition, % at 10 µM | AID 651704 | 0.47% of 350,000 active | AlphaScreen, biotin-AF4 peptide binding to FLAG-AF9;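 active = every replicate reaching a set inhibition limit, whatever the replicate mean, cut at about 25% in these data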
# S100A4 inh HTS = S100A4-myosin IIA interaction inhibition; 0.14% of 360,000 active; P26447; S100A4/TAMRA-MyoIIA peptide fluorescence polarization; AID 652163; inhibition, % at 10.7 µM;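 active = mean inhibition of at least 70% across replicates, with every replicate also reaching that level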
#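 Test system: S100A4 monomer protein; Medium: HEPES pH 7.2 with CaCl2, KCl, NaCl, DTT, Triton; Probe or stimulus: TAMRA-labelled myosin IIA heavy-chain peptide probe, 5 nM; Doses: one dose per compound; Times: polarization read 5 min after assay mix addition, stable 5–60 min; Benchmarks: neutral control DMSO, positive control TFP.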
# Xi reactivation = activators of X-chromosome reactivation in mouse fibroblasts | XiGFP mouse fibroblasts, % GFP-positive cells imaging, 3 d; cells co-treated with 5-aza-dC sensitizer; scaled so ellipticine positive control = 100% | activation, % at 7.58 µM | AID 743238 | 0.055% of 360,000 active;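 active = mean normalized replicate activation at least 10% and every replicate at or above 10%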
#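 assay system = SV40-immortalized XiGFP fibroblast cells, line 68-5-11 | buffer or medium = DMEM plus 5-aza-dC sensitizer | doses = single-point pinned compound dosing | times = 3-day compound exposure, then 15 min fixation at room temperature | benchmarks = positive control ellipticine, 6 µM final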
# RAD52 inh = inhibitors of human RAD52 DNA annealing | P43351 | recombinant RAD52 DNA annealing, FRET fluorescence | inhibition, % at 18.7 µM | 0.46% of 360,000 active | AID 651710;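 active = every replicate showing at least 50% inhibition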
# CASP6 VEID inh = caspase-6 (human) enzyme inhibition. 0.53% of 350,000 active. inhibition, % at 12.5 µM. purified caspase-6, Z-VEID-R110 cleavage fluorescence. AID 686996;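 active = mean inhibition across replicates at least about 35%, with every replicate also reaching that limit, limit read from the data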
# RAD54 inh = blocks human RAD54 Holliday junction branch migration; Q92698; FAM/BHQ fluorescence; inhibition, % at 10.4 µM; 0.14% of 360,000 active;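 active = mean normalized replicate activity at least 40 and at least half of replicates scoring 40 or more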;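 note: inhibitors cause a drop in the FAM fluorescence signal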
# Target sequence (Q92698 whole entry, looked up): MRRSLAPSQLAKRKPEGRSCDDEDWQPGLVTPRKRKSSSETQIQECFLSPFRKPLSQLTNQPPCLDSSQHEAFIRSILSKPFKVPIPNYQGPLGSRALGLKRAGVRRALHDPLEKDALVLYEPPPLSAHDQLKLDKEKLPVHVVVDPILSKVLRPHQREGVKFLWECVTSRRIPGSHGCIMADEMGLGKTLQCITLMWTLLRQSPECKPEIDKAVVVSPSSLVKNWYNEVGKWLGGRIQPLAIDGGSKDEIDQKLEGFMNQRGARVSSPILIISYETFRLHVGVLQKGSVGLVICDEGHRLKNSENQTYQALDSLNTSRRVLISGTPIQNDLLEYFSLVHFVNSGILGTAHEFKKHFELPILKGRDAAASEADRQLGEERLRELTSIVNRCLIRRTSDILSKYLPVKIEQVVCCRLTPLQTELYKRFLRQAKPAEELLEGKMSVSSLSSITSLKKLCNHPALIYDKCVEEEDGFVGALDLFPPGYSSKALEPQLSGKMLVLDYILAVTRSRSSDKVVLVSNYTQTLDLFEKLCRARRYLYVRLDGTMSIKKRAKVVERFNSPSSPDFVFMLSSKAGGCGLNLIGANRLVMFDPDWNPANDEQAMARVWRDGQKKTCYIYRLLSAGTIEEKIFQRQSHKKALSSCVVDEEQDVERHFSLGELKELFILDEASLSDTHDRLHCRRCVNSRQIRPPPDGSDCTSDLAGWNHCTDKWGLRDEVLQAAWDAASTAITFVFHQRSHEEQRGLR
# Hits are given with their value; 0 = inactive; - = no result shown; ! = not confirmed by another sample. A selection: hits, their analogues and other compounds. The true share with any hit is near 1.3%.
SMILES,AF4-AF9 inh,S100A4 inh HTS,Xi reactivation,RAD52 inh,CASP6 VEID inh,RAD54 inh
O=C(C[C@H]1C[C@H](C(=O)N2CCCCC2)[C@@]2(CCc3ccccc3)c3[nH]c4cc(-c5ccco5)ccc4c3CCN2C1=O)NCCN1CCOCC1,26,0,0,0,0,0
CCC(=O)N1C[C@H](C)[C@H](OC)CN(C)C(=O)c2ccc(NC(=O)NC(C)C)cc2OC[C@H]1C,0,0,0,0,0,-
CCCN(C)C[C@@H]1Oc2cc(-c3cccnc3)ccc2S(=O)(=O)N([C@H](C)CO)C[C@@H]1C,0,0,0,0,0,0
CCOc1ccc(N2CC(C(=O)NNC(=O)c3ccc(Br)cc3)CC2=O)cc1 (stereo not given),0,73.2,0,0,0,0
Cc1ccc(S(=O)(=O)C2(C(=O)N3CCN(c4cc(C)ccc4C)CC3)CC2)cc1,38,0,0,0,0,0
CCCC(=O)N1C[C@H]2[C@@H](c3ccccc31)[C@H](CO)N2C(=O)Nc1ccccc1,0,0,0,0,0,0
CN1C(=O)c2cc(NC(=O)C3CCCCC3)ccc2OC[C@H]2O[C@@H](CC(=O)NCc3ccccc3F)CC[C@H]21,0,0,0,0,0,0
CC(=O)N=Cc1c(C)c(C#N)c(=O)n(C)c1O,0,0,0,0,0,-
O=C(c1cccc(F)c1)N1CCCCN2[C@H](CO)[C@@H](c3ccc(-c4ccc(F)cc4)cc3)[C@H]2C1,0,0,-,0,0,0
Nc1cccnc1Oc1ccc(F)cc1,0,0,0,0,52,-
CCCC(=O)Nc1ccc2c(c1)C(=O)N(C)C[C@H](OC)[C@@H](C)CN(Cc1ccccc1)[C@H](C)CO2,0,0,0,0,0,0
O=C(N[C@H]1CC[C@@H](CCNS(=O)(=O)c2ccc(F)cc2)O[C@H]1CO)C1CCCC1,0,0,0,0,0,0
COc1ccc(NC(=O)Nc2ccc3c(c2)CC(=O)N([C@H](C)CO)C[C@@H](C)[C@H](CN(C)Cc2ccccc2)O3)cc1,0,0,0,0,0,0
O=C(Nc1cc(F)ccc1F)N1[C@@H]2CNC[C@H]1C2c1ccc(-c2ccc(F)cc2)cc1 (stereo not given in full),0,0,0,58!,0,-
Cc1oc2c(cc(NS(=O)(=O)c3ccc(Cl)cc3)c3ccccc32)c1C(=O)O,0,0,0,0,0,0
O=[N+]([O-])c1ccc2nc(NS(=O)(=O)c3ccccc3[N+](=O)[O-])sc2c1,0,0,0,0,0,0
Nc1ccc(Cc2ccc(N)c(C(=O)O)c2)cc1C(=O)O,0,0,-,0,44,0
Cc1cccc(-c2ccc([C@@H]3[C@@H](CO)N4CCCCN(C(=O)c5cccnc5)C[C@@H]34)cc2)c1,0,0,0,0,0,0
C[C@@H]1CN([C@H](C)CO)C(=O)c2cc(C3=CCCC3)cnc2O[C@@H]1CN(C)Cc1ccc(F)cc1,0,104.6,0,0,0,0
COc1cccc(NC(=O)Nc2ccc3c(c2)C(=O)N(C)C[C@@H](OC)[C@H](C)CN[C@H](C)CO3)c1,0,0,0,59,0,0
COc1ccc(OC)c(NC2=C(Cl)C(=O)N(Cc3ccccc3)C2=O)c1,27.2,0,0,0,0,0
CCc1ccc(S(=O)(=O)/N=C2\C=C(NS(=O)(=O)c3ccccc3)C(=O)c3ccccc32)cc1,0,0,0,0,49,0
CCNC(=O)C[C@H]1CC[C@H]2[C@@H](COc3ccc(NC(=O)C4CCCCC4)cc3C(=O)N2C)O1,0,0,0,0,0,0
O=C(NCC[C@@H]1CC[C@H](NS(=O)(=O)c2ccccc2)[C@@H](CO)O1)c1cc(Cl)cc(Cl)c1,0,0,0,0,0,0
COc1ccc(NC(=O)N(C)C[C@H]2Oc3cc(C#CCC(C)C)ccc3S(=O)(=O)N([C@@H](C)CO)C[C@H]2C)cc1,0,0,-,0,0,0
COc1ccc2c3c(n(C)c2c1)[C@@H](CO)NCC31CCN(S(=O)(=O)c2cccc(F)c2)CC1,-,-,0,-,-,-
